This is an account of results in article PMC2668958 (Combinatorial chemistry & high throughput screening, 2008).

The target in data set [1] is T1, Glucocerebrosidase (GC) (Homo sapiens, UniProt P04062, R534H).
T1 sequence (P04062 40-536 R534H): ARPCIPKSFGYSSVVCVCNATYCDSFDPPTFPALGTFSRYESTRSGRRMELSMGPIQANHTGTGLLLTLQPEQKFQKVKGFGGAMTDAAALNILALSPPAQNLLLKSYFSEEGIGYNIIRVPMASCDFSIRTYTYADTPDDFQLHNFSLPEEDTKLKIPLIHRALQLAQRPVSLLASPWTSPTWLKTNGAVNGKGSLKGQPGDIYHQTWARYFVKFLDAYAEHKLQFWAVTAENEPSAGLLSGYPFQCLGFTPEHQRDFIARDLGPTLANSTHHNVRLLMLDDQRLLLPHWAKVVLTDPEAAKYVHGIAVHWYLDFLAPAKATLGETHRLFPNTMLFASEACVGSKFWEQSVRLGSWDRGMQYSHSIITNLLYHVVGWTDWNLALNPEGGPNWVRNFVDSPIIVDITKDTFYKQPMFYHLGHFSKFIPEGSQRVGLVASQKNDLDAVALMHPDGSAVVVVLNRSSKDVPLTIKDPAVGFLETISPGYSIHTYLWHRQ
The data set is described as follows: "blue" GC enzyme kinetic assay, 384-well. The settings on record: substrate of "blue" assay, 1.9 nM enzyme. It is filed as biochemical. In short, it runs like this: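 384-well format. 1.9 nM GC in pH 5.9 buffer (50 mM citric acid, 176 mM K2HPO4, 0.01% Tween-20, 10 mM sodium taurocholate). Reaction started with 4MU-β-Glc at final 3000–23.4 μM (1:2 series, eight levels), run at RT. Separate plates were stopped with 1 M NaOH/1 M glycine pH 10 at 2, 4, 6, 8, 10 and 12 min and read at 440 nm. Product was quantified from a 4-methylumbelliferone standard curve.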

Data set [2] addresses T1, Glucocerebrosidase (GC). The data set is described as follows: 4MU-β-Glc. The format is biochemical. The settings on record: read-out: IC50 in the "blue" GC assay; known GC inhibitors; 800 μM 4MU-β-Glc, 1.9 nM enzyme.
For data set [3], the target named is T1, Glucocerebrosidase (GC). The data set is described as follows: Res-β-Glc. The format is biochemical.
The conditions of data set [4]: CBE solutions in DMSO left at RT for more than a few hours (data not shown).
Data set [5] addresses T1, Glucocerebrosidase (GC). The data set is described as follows: "red" GC enzyme kinetic assay, 384-well. The format is biochemical. The settings on record: substrate of "red" assay, 1.9 nM enzyme. Put shortly: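 Kinetics were run in 384-well plates with 1.9 nM GC in pH 5.9 citrate/K2HPO4 buffer containing 0.01% Tween-20 and 10 mM sodium taurocholate. Res-β-Glc was added at final 100, 60, 40, 20, 10, 5 and 2.5 μM at RT, with no stop step. One plate was read continuously for 610 nm emission at 2 min intervals. Product was converted using a resorufin standard curve in assay buffer.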

The mark [6] stands for this setting: varied substrate concentrations.

As usually defined, the Vmax is the rate approached at saturating substrate. As a reminder, the Km is the concentration of substrate that gives half-maximal velocity. On to `Cc1cc(=O)oc2cc(O[C@@H]3O[C@H](CO)[C@@H](O)[C@H](O)[C@H]3O)ccc12` [4MU-β-Glc, 4-methylumbelliferyl β-D-glucopyranoside], for which the Vmax at Glucocerebrosidase (GC) [1] is given as 1.56 pmol/min. The Km at Glucocerebrosidase (GC) [1] (setting [6]) turned out to be 768 µM.

What is called IC50 is the point on the concentration scale where inhibition reaches its midpoint. With `O[C@H]1[C@H](O)[C@@H](O)[C@@H]2O[C@@H]2[C@@H]1O` [CBE, Conduritol β-epoxide], the concentration for half-maximal inhibition (IC50) on Glucocerebrosidase (GC) [2] is 15.4 µM; on Glucocerebrosidase (GC) [3] (read-out: IC50 in the "red" GC assay, known GC inhibitors, 30 μM Res-β-Glc, 1.9 nM enzyme), 13 µM. In addition, the “shift of IC50 value” in data set [4] is listed as 2- to 10 fold.

Consider `N.N.[Cl][Pt][Cl]` [Cisplatin], for which, at Glucocerebrosidase (GC) [3] (neat samples of primary hits, "red" GC enzyme assay), the “GC inhibitory activity on hit confirmation” value is “inactive”.

As for `O=c1ccc2nc3ccc(O[C@@H]4O[C@H](CO)[C@@H](O)[C@H](O)[C@H]4O)cc3oc-2c1` [Res-β-Glc, Resorufin β-D-glucopyranoside], at Glucocerebrosidase (GC) [5], the maximal velocity (Vmax) came out at 7.11 pmol/min. The Km at Glucocerebrosidase (GC) [5] (setting [6]) amounted to 33 µM.

For `CN[C@@H](C)[C@H](O)c1ccccc1` [compound 1, (-)-Ephedrine hemisulfate], the IC50 at Glucocerebrosidase (GC) [3] stood at 0.79 µM.

In the case of `O=C(/C=C/c1ccc(O)cc1)c1ccc(O)cc1O` [compound 2, Isoliquiritigenin], on Glucocerebrosidase (GC) [3], it took 2.57 µM to reach half-maximal inhibition (IC50).

For `CC[N+](CC)(CC)CCOc1cccc(OCC[N+](CC)(CC)CC)c1OCC[N+](CC)(CC)CC` [compound 3, Gallamine triethiodide], 3.59 µM corresponded to half-maximal inhibition against Glucocerebrosidase (GC) [3] (IC50).

On to `C[N+]1(C)CCN(c2ccccc2)CC1` [compound 6, 1,1-Dimethyl-4-phenyl-piperazinium iodide], for which, at Glucocerebrosidase (GC) [3], the concentration for half-maximal inhibition (IC50) is 6.8 µM.

In turn, `O=c1c2ccccc2[se]n1-c1ccccc1` [compound 10, Ebselen] returned a half-maximal inhibitory concentration (IC50) at Glucocerebrosidase (GC) [3] of 0.63 µM.
